Experiments:
Assay type in all cases: cell-based
Conditions in all cases: read-out: MIC of ceftazidime
[1] = tested on: Escherichia coli DH10B cells expressing NDM-1; experiment: MIC assay, E. coli DH10B cells expressing NDM-1
[2] = tested on: Escherichia coli DH10B cells expressing IMP-1; experiment: MIC assay, E. coli DH10B cells expressing IMP-1
[3] = tested on: Escherichia coli DH10B cells not expressing any MBL; experiment: MIC assay, E. coli DH10B control cells not expressing any MBL
Method in brief: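 Ceftazidime MIC was measured in complex medium against E. coli DH10B carrying no MBL. This strain served as the control for DH10B expressing NDM-1, IMP-1 or VIM-2.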

[4] = tested on: Escherichia coli DH10B cells expressing VIM-2; experiment: MIC assay, E. coli DH10B cells expressing VIM-2

## CC(C)(O/N=C(\C(=O)N[C@@H]1C(=O)N2C(C(=O)[O-])=C(C[n+]3ccccc3)CS[C@H]12)c1csc(N)n1)C(=O)O [ceftazidime]
[1]
  MIC: 256 µg/mL
[2]
  MIC: 512 µg/mL
[3]
  MIC: 0.5 µg/mL
[4]
  MIC: 32 µg/mL
